Fewer inactive variants are shown than the library holds.

Sequences and labels used below:
B1: tRNA (parent)
chain: GUUCCGUUGGCGUAAUGGUAACGCGUCUCCCUCCUAAGGAGAAGACUGCGGGUUCGAGUCCCGUACGGAACG

In this data set the parent is B1. The experiment in a line: yeast fitness relative to wild type (ratio to wild type); higher = fitter; tRNA-Arg(CCU), competitive growth, 37 C, YPD. In short, it runs like this:
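Variants of the tRNA-Arg(CCU) gene, chemically synthesised with a 3% per-site mutation rate at 69 sites, were placed at the native genomic locus in Saccharomyces cerevisiae. The pooled strains were competed in YPD at 37°C for 24 hours in six parallel replicates. Gene amplicons from the start population and from each end population were read by 100-nucleotide paired-end sequencing. Darwinian fitness relative to wild type came from changes in genotype frequencies; genotypes needed ≥ 100 starting reads, and estimates < 0.5 were set to 0.5.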
As for GUUCCGUUGGCGUAAUCGUGACGCGUCUCCCUCCUAAGGAGAAGACUGCGGGGUCGAGUCCCGUACGGAUCG [G17C A20G U53G A70U], the yeast fitness is no more than 0.5.

GCUCCGUUGGCGUAAUGGUAACGCGUCACCCUCCUAAGGAGAAGACUGCGGGUCCGAGUCCCGUACGGAACG [U2C U28A U54C]: the yeast fitness was 0.543.

As for GUUCCGUUGGCGUAAUGGUAACGCGUCUCCCUCCUAAGGAGAGGACUGCGGGUUCGCAUCCCGUUCGGAACG [A43G A57C G58A A65U], the yeast fitness is no more than 0.5.

As for GUUCCGUUGGUGUAAUGGUAACGCGUCUCCCUCCUAAGGAGAAGACUGCCGGUUCGAGUCCCGUACGGAACG [C11U G50C], the yeast fitness is 0.759.

On to GUUUCGUUGGCGUAAUGGUAACGCGUCUCCCUCCUAAGGACAAGACUGCGGGUUCGAGUGCCGUACGGAACG [C4U G41C C60G], for which the yeast fitness is no more than 0.5.

GUUCCGUUGGCGUAAUGGUAACGGGUCUCCCUCCUAAGGAGAAGACUGCGGGUUGGAGUCCCGUACGGAACG [C24G C55G]: the yeast fitness is 0.649.

Turning to GUUCCGUUGGCGUAAUGGUAACGCGUCUCACUCCUAAGGAGAAGACUGGGGGUUCGAGUCCCGUACGGAACG [C30A C49G], the yeast fitness came to 0.798.

In the case of GUUCCGUUGGCGUAAUGGGAACGCGUCUCCAUCCUAAGCAGAAGACUGCGGGUUCGAGUCCGGUACGAAACG [U19G C31A G39C C62G G68A], the yeast fitness was no more than 0.5.

On to GUUCCGUUGGCGUAAUGGUAGCGCCUGUCCCUCCUAAGGAGCGGACUGCGGGUUCGAGUCCCGUACGGAACG [A21G G25C C27G A42C A43G], for which the yeast fitness is no more than 0.5.

Consider GUUCCGUUGGCGUAAUGAUAACGCGUCUCCCUCUUAAGGAGACGACUGCGGGGUCGAGUCCCGUACGGAACG [G18A C34U A43C U53G], for which the yeast fitness is no more than 0.5.

Turning to GUUCCGUUGGCGUAAUGGUAACGCGUCUCCUUCCUAAAGCGAAGACUGCGGGUUCGAGUCCCGUACGCAUCG [C31U G38A A40C G68C A70U], the yeast fitness is no more than 0.5.

GUUCCGUUGGCGUAAUGGUAACGCGACUCCCUCCUAAGGAGAAGACGGGGGGUUCGAGUCCCGUACGGCACG [U26A U47G C49G A69C]: the yeast fitness is no more than 0.5.

On to GUUCCGUUAGCGUAACGGUAACGCGUCUCGCUCGUAAGGGGAAGACUGCGGGUUCGAGUCAUCUACGGAACG [G9A U16C C30G C34G A40G C61A C62U G63C], for which the yeast fitness worked out at 0.666.

For the variant GUUCCGUUGGCGUACUGGUAACGCGUCUCCCUCCUAAGGAGAAAACUGCGGGUUCGAGUCCCGUACGGAACG [A15C G44A], the yeast fitness amounted to 0.707.

On to GUUCCGUUGGCAUAGUGGUAACGCGUCUCCAUCCUAAGGAGAAGACUGCGGGUUCGAGUCCCGUACGGAACG [G12A A15G C31A], for which the yeast fitness is no more than 0.5.

On to GUUCCGUUGGCGUAUUGGUAACGCGUCUCGCUCUUAAGGAGAAGACUGCGGGUUCGAGUCCCGUACGGAACG [A15U C30G C34U], for which the yeast fitness worked out at 0.71.

As to GUUACGUUGGCGUUAUGGUCACGCGUCGCCCUCCUAAGGAGAAGACUGCGGGUUCGAGUCCCUUACGGCACG [C4A A14U A20C U28G G63U A69C], the yeast fitness was no more than 0.5.

Consider GUUCCGUUGGUGUAAUGGUAACGCGUCUCCCUCCUAAGGGGAAGACUGCGGGUUCGAGUCCCGUCCGGAACG [C11U A40G A65C], for which the yeast fitness stood at 0.594.

Turning to GUUCAGUUGGCGUAGUGGUAACGCGUCUCCCUACUAAGGAGAAGACUGCGGGUUCGAGUCCCGUACGGAACG [C5A A15G C33A], the yeast fitness was no more than 0.5.

Take GCUCCGUUGGCGUAAUGGUAACGCGUCUCCCUGUUAAGGAGAAGACUGUGGGUUCGAGUCCCGUACGGAACG [U2C C33G C34U C49U]: the yeast fitness was no more than 0.5.

Turning to GUUCAGUUGCCGUAAUGGUAACGCGCCUCCCUCCUAAGCAGAAGACUGCGGGUUCGAGUCUCGUACGGAACG [C5A G10C U26C G39C C61U], the yeast fitness is no more than 0.5.

On to GUUCCGUUGGCGUAAUGGUAGCGCGUCUCCCUCCUAAGGAGAAGACUGCGGGCUCGCGUCCCGUACGGUACG [A21G U53C A57C A69U], for which the yeast fitness came to 0.597.

Turning to GUUCCGUUGGCGAAAUGGUAAAGCGUUUCCCUCCUAAGGAGUAGACUGCGGGUUCGAGUCCCGUACGGAACG [U13A C22A C27U A42U], the yeast fitness was no more than 0.5.

For the variant GUUCCGUUGGCGUAAUGGUUACGCGUCUGCCUCCUAAGGAGAAGACUGGGGGUUCGAGUCCCGUACGGAACG [A20U C29G C49G], the yeast fitness stood at 0.5.

For the variant GUUCCGUUGGCGGAAUGGUAACGCGUCUUCCUCCUAAGGAGAAGACUGCGGGUUCGAGUCCCGUACGGAACG [U13G C29U], the yeast fitness was found to be 0.769.

GUUCCGUUGGCGUAAUGGUAACGCGUCUCCCUCCUAGGGUGAAGACUGAGGGUUCGUGUCCCGUACGGAACG [A37G A40U C49A A57U]: the yeast fitness is no more than 0.5.

As for GUUCCGUUGGCGUAAUGGUAACGCGUCUCCCUCCUAAGGAAAAGACUGCGGGUUCGAGUCCCGUACGGCACG [G41A A69C], the yeast fitness was found to be 0.801.

In the case of GUUCUGUUGGCGUAAUGGUAACGCGACUCCCUCCUAAGGAGAAGACUGCGGGUUCGAGUCCCGUACGGCACG [C5U U26A A69C], the yeast fitness stood at 0.78.

GUUCCGUUGGCGUAUUGGUAACGCGUCUCCGUCCUAAGGAGAAGACUGCGGGAUUGCGUGCCGUACCGAACG [A15U C31G U53A C55U A57C C60G G67C]: the yeast fitness amounted to 0.546.

Regarding GUUCCGUUGGCAUAAUGGUAACGCGUCUCCUUCCUAAGGAAAAGACUGCGGGUUCGAGUCCCGUACGGAACG [G12A C31U G41A], the yeast fitness is 0.686.

With GUGCCGUUGGCAUAAUGGUAACGCGUCUCCCUCCUAAGGAGAAGACUGCGGGUUCGAGUCCCGUACGGAACG [U3G G12A], the yeast fitness was 0.682.

Turning to GUCGCGUUGGCGUAAUGGUAAGGCGUCUCCCUUCUCAGGUGAAGACUGCGGGUUCGAGUCCCGUACGGAACG [U3C C4G C22G C33U A36C A40U], the yeast fitness is no more than 0.5.

As to GUUCCGUUGACGUAAUGGUAACGAGUCUCCCUCCUAAGGAGAAGACUGCGGUUUCGAGUCCCGUACGGAACG [G10A C24A G52U], the yeast fitness was no more than 0.5.

GUUCCGUUGGCGUAAUGGUAACGCGUCUCCCUCCUAUGGAGAAGACUGCGGGUUCGAAUCCCGUACGAAACG [A37U G58A G68A]: the yeast fitness was 0.588.

Take GUUCCGUUGGCGUAAUGGUAACGCGUCUCCCUCCUAAGGCGAAGACUGCGGGUUCGAGUCCCGUACGGACCG [A40C A70C]: the yeast fitness worked out at 0.94.

As for GUUCCGUUGGCGUAAUGGUAACGCGUGUCCUUCCUAAGGAGAAGACUGCGGGCUCGAGUCCCGUACGGAACG [C27G C31U U53C], the yeast fitness stood at 0.573.

For GUUCGGUUGGCGCAAUGGUCACGCGUCUCCCGCCUAAGGAGAAGAUUGCGGGUUCGACUCCCGUACGGAACG [C5G U13C A20C U32G C46U G58C], the yeast fitness is no more than 0.5.

Regarding GUUCCGUUGGCGUAAUGGUAACGCGUCUCCCUCCUAAGGAGAAGACUACGCGUUCGAGUCCCGUACGGAACG [G48A G51C], the yeast fitness was determined as 0.655.

These data come from the RNAGym collection of RNA variant scans (doi:10.1126/science.aae0568).
